Source: PubChem BioAssay (several laboratories)
Hits are enriched below; roughly 7.6% of the tested compounds scored in any of these assays.
DAT uptake mod = changed human dopamine transporter uptake under cocaine IC80 | Q01959 | B-score at 10 µM | actives 1.3% (n = 110,000) | AID 449768 | LLC-PK1 hDAT cells, [14C]-dopamine uptake with cocaine IC80; actives deviate in either direction;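 active = Z score or B-score, a plate-position-corrected score, falls beyond the plate's 99.7% confidence bounds, in either direction; inactive = both scores lie inside the 99.7% bounds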;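 also: scored against the spread of the other compound wells on the same plate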
Target sequence (Q01959 whole entry, looked up): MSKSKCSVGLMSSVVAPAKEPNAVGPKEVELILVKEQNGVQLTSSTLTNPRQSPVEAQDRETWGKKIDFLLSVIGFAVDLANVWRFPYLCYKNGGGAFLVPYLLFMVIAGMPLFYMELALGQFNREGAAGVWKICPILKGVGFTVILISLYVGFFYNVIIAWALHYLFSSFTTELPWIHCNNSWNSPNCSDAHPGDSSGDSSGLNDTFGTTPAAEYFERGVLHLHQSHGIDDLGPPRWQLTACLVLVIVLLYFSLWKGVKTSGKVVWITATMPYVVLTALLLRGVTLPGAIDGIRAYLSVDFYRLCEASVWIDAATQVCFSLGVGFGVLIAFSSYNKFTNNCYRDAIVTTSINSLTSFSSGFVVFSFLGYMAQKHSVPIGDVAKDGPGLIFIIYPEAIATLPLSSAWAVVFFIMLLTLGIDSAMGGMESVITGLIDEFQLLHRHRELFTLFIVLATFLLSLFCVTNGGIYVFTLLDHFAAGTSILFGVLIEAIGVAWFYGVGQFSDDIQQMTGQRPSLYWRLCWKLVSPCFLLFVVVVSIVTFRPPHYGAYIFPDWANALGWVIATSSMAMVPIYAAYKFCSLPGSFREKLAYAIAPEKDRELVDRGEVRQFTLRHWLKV
Jurkat tox 60K = cytotoxic compounds reducing Jurkat cell viability. Jurkat E6.1 viability, ATP luminescence, 48 h. inhibition, % at 4 µM. actives 1.2% (n = 56,000). AID 463;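 active = inhibition above the mean inhibition of all tested compounds plus 3 SD, cut at about 28% in these data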
HEK293 NFkB inh = inhibitors of the PMA/ionomycin-induced NF-kB reporter in HEK293 cells | HEK-293 NF-kB luciferase reporter, luminescence | inhibition, % at 3 µM | actives 0.21% (n = 62,000);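 active = inhibition above the mean of all tested compounds plus 3 SD, cut at about 40% in these data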;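 also: 0% = stimulated DMSO wells and 100% = 10 µM reference inhibitor 5653914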
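Material: HEK-293 cells with stable firefly luciferase reporter driven by four HIV NF-kB elements / Also added: PMA plus ionomycin mix as NF-kB-activating stimulus / Compound dosing: 3 µM once, 0.30% DMSO / Times: 1 h pretreatment, 16 h stimulation, 37 °C / Signal: luminescence / Evaluation: per-plate % inhibition versus controls / Benchmarks: DMSO and 10 µM reference inhibitor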
M1 ag = M1 muscarinic receptor agonism; actives 3% (n = 64,000); B-score at 10 µM; CHO-M1 cells, Fluo-4 calcium fluorescence, agonist mode; active compounds read high;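 active = fluorescence rise, raw or as B-score row- and column-corrected plate score, outside the 99.7% band of its plate's samples, either direction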
D1 mod = allosteric modulators of human D1 dopamine receptor; P21728; HEK293 D1, CRE-luciferase, dopamine EC30 potentiation; actives deviate in either direction; B-score at 10 µM; actives 5.9% (n = 58,000);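 active = luminescence count or its row- and column-corrected plate score outside the 99.7% band of the plate's sample wells, on either side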
M1 antagonist = M1 muscarinic receptor (rat) antagonism; actives 3.4% (n = 64,000); CHO-M1 cells, Fluo-4 calcium, ACh EC80 antagonist mode; active compounds read low; P08482; B-score at 10 µM; AID 628;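 active = calcium fluorescence response, raw or row-and-column corrected B-score, differing from the plate sample mean either way at a set confidence level, mostly lower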
D1 PAM confirm = confirmation of human D1 dopamine receptor allosteric modulators; HEK293 D1 CRE-luciferase, dopamine EC30 potentiation; active compounds read high; luminescence at 10 µM; shares compounds with D1 mod; actives 88% (n = 2,200);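 active = luminescence in either of two replicates above the same-plate mean plus 3 SD of the low-dose dopamine control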
D1 ag no DA = D1 (human) signaling in absence of dopamine; luminescence at 10 µM; shares compounds with D1 mod; HEK293 D1 CRE-luciferase, luminescence, no dopamine; active compounds read high; actives 0.8% (n = 1,900); in the data active = luminescence above about 3900
Isoprot counter = counter-screen for D1 modulators: isoproterenol response in HEK293 cells | shares compounds with D1 mod | HEK293 D1 CRE-luciferase, isoproterenol EC30 counter-screen | calls only at 10 µM | actives 63% (n = 2,200);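 active = luminescence in either replicate above plate mean of wells with a partly effective reference agonist dose plus 3 SD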;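 also: isoproterenol raises cAMP through native beta-adrenoceptor Gs so signal bypasses D1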
Numbers without * were called inactive; i = inactive; . = no result shown; + = active, no number.

SMILES | DAT uptake mod | Jurkat tox 60K | HEK293 NFkB inh | M1 ag | D1 mod | M1 antagonist | D1 PAM confirm | D1 ag no DA | Isoprot counter
Cc1cc(NC(=O)Cn2nnc3sc4c(c3c2=O)CCC(C(C)(C)C)C4)no1 (stereo not drawn) | 0.44 | -5 | 6 | -0.18 | 4.2 | 0.023 | . | . | .
CC1(C(=O)NC2CCCC2)CCC(=O)N1Cc1ccc2c(c1)OCO2 (stereo not drawn) | 0.38 | -3 | 17 | -0.27 | 0.27 | 0.47 | . | . | .
O=C(Cn1cccc1)NCc1cccs1 | 0.65 | -2 | 6 | -0.22 | 0.83 | -0.075 | . | . | .
CCCCCn1c(SCCc2ccccc2)nc2c1c(=O)[nH]c(=O)n2C | 0.14 | 10 | 18 | 0.35 | 5.5* | 0.22 | 12580* | 1568 | +
Cc1nn2c(-c3ccncc3)nnc2c2ccccc12 | -0.42 | 8 | -9 | 1.2 | 2.7* | -0.38 | 6068* | 1544 | +
O=C(Cc1c(O)c2ccccc2[nH]c1=O)NCc1ccc(F)cc1 | -0.67 | 5 | 15 | 0.04 | -0.63 | 0.22 | . | . | .
COc1ccc2c(Cl)c(C(N)=O)sc2c1 | -0.62 | -7 | 4 | 1.4 | 7.3* | 0.51 | 15304* | 1792 | +
CCOc1ccc(NC(=O)C2CCN(c3nnnn3-c3ccccc3)CC2)cc1 | -1.2 | . | . | . | . | . | . | . | .
O=C(c1cccc(-c2nnc(-c3ccccc3)o2)c1)N1CCCCCC1 | 1.2 | . | . | . | . | . | . | . | .
COCc1c(C(=O)OC)nnn1-c1ccccc1 | -1.1 | . | . | . | . | . | . | . | .
COc1ccc(CCNC(=O)c2cc(-c3ccccc3O)n[nH]2)cc1OC | -9.6* | -4 | 9 | 0.035 | 4.4* | -0.026 | 8340* | 1572 | +
CCN(CC)c1ncccc1C(=O)NCc1cccs1 | -0.41 | 0 | 6 | -0.78 | 7.6* | 1.1 | 13524* | 1416 | +
Clc1ccc(-c2nnc3n2CCCCC3)cc1 | 0.26 | . | . | . | . | . | . | . | .
CCOc1ccc(-c2nc(CSc3nncs3)cs2)cc1OC | -0.43 | . | 10 | 0.18 | 23* | 0.67 | 21360* | . | +
CCc1ccc2oc(=O)cc(CN3CCC(C)CC3)c2c1 | 0.023 | 4 | 9 | -0.57 | 5.9* | -0.17 | 10276* | 1600 | +
CCN1CCN(C(=O)c2nn(-c3ccc(C)cc3)c(=O)c3c2c2ccccc2n3C)CC1 | -0.095 | 5 | 15 | 0.77 | 4.8* | -1.5 | 5812 | . | i
Cc1ccc(NC2c3ncccc3C(=O)N2C2CCCCC2)cc1C (stereo not drawn) | 0.69 | -6 | 6 | -0.0089 | 4.1* | -0.053 | 10752* | 1620 | +
COc1ccc(OC(C)C(=O)N2CCc3ccccc3C2)cc1 (stereo not drawn) | 0.074 | -5 | -1 | 0.28 | 0.029 | -0.46 | . | . | .
CCOCCn1c(SCC)nc2c1c(=O)[nH]c(=O)n2C | -0.2 | . | 22 | 0.0061 | 1.6 | -0.007 | . | . | .
Cc1noc(NS(=O)(=O)c2ccc(N/C=C/C(=O)c3ccc4c(c3)OCO4)cc2)c1C | -0.84 | 7 | -10 | 0.61 | 8.5* | 0.052 | 13260* | 1840 | +
CC1CCc2sc3ncnc(N4CCOCC4)c3c2C1 (stereo not drawn) | -0.89 | 6 | 5 | 1.1 | 19* | 0.11 | 14216* | 1432 | +
Oc1c(CN2CCc3ccccc3C2)cc(Cl)c2cccnc12 | 0.047 | 16 | 10 | -0.035 | . | 0.14 | . | . | .
CCOC(=O)c1cnn2c(C(F)F)cc(C3CC3)nc12 | -0.73 | 0 | 7 | -0.26 | 3.7* | 0.0087 | 14020* | 1636 | +
O=C(Nc1cccnc1)c1cnn2c(C(F)F)cc(C3CC3)nc12 | 0.0083 | 4 | 3 | 0.61 | 5* | -2.3 | 16636* | 1580 | +
O=C(O)CCS(=O)(=O)c1nc(-c2cccs2)cc(C(F)(F)F)n1 | 0.71 | . | . | . | . | . | . | . | .
COc1cccc(-c2cc(C(=O)Nc3cccnc3)no2)c1 | 0.64 | . | . | . | . | . | . | . | .
